Active and inactive are the calls of the source. The rule behind the calls is not given here.
Legend:
[1] = Inhibition of West Nile virus NS2B-NS3 protease using 2-Abz-Gly-Leu-Lys-Arg-Gly-Gly-[…]-Tyr-NH2 as substrate preincubated with protein for 15 mins followed by substrate addition measured for 15 mins by FRET assay
How it was run: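 WNV NS2B-NS3 linked construct at 75 nM (40 nM in one case) in pH 9 Tris buffer, preincubated 15 min with eight inhibitor concentrations (ranges 0–1 up to 0–50 μM). Substrate was 50 μM, with FRET readout over 15 min. IC50 was fitted from triplicates.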

[2] = Selectivity index, ratio of CC50 for African green monkey Vero cells to EC50 for Dengue virus serotype-2 infected in African green monkey Vero cells; type: toxicity, cell-based; settings: read-out: Ratio CC50/EC50
[3] = Retention time of compound by RP-HPLC analysis; type: physicochemical
[4] = Cytotoxicity against human HuH7 cells infected with Dengue virus serotype-2 assessed as cell viability after 48 hrs by Cell-Titer-Glo luminescent viability assay; type: cell-based, Huh-7
How it was run: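 Huh-7 cells (10^4/well) were seeded in DMEM + 10% FBS overnight, then infected with WT DENV-2 (MOI 1) in the presence of compound, triplicate per concentration. After 48 h at 37 °C, medium was replaced with fresh DMEM and viability was read by CellTiter-Glo luminescence. CC50 was determined.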

[5] = Selectivity index, ratio of CC50 for human HuH7 cells to EC50 for West Nile virus infected in human HuH7 cells; type: toxicity, cell-based, Huh-7; settings: read-out: Ratio CC50/EC50
How it was run: (§1)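 Huh-7 cells (10^4/well) in DMEM + 10% FBS, overnight at 37 °C, then infected with WNV (MOI 0.1) plus compound, triplicate, 48 h. Pooled supernatant plaque-titrated on Vero E6 (10^-2 to 10^-7, 3 days, crystal violet), giving EC50 by nonlinear fit. Viability of the same infected cells by CellTiter-Glo luminescence gave CC50. Reference inhibitor also assayed.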

[6] = target: Prothrombin (Homo sapiens) (UniProt P00734); assay: Inhibition of thrombin (unknown origin) using Boc-Val-Pro-Arg-AMC as substrate at 25 uM preincubated with protein for 15 mins followed by substrate addition measured for 10 mins by continuous fluorimetric assay relative to control
[7] = Cytotoxicity against human HuH7 cells infected with West Nile virus assessed as cell viability after 48 hrs by Cell-Titer-Glo luminescent viability assay; type: cell-based, Huh-7
How it was run: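 Huh-7 cells (10^4/well, DMEM + 10% FBS, overnight) were infected with WT WNV (MOI 0.1) alongside compound, each concentration in triplicate. After 48 h at 37 °C, fresh DMEM was added and viability was measured by CellTiter-Glo luminescence. CC50 was determined.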

Trypsin (Homo sapiens) = Trypsin (Homo sapiens) (UniProt P07477+P07478+P35030); assay: Inhibition of trypsin (unknown origin) using Boc-Val-Pro-Arg-AMC as substrate at 25 uM preincubated with protein for 15 mins followed by substrate addition by continuous fluorimetric assay relative to control
[8] = Inhibition of Dengue virus serotype-2 NS2B-NS3 protease using 2-Abz-Nle-Lys-Arg-Arg-Ser-(3-NO2)-Tyr-NH2 as substrate preincubated with protein for 15 mins followed by substrate addition measured for 15 mins by FRET assay; design: species or system dengue virus type 2
How it was run: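 DENV-2 NS2B-NS3 linked construct at 30 nM (15 nM in some cases), same pH 9 Tris buffer, 15 min preincubation and FRET read-out. Eight inhibitor concentrations spanned 0–1, 0–2, 0–6 or 0–50 μM, with substrate at 50 μM. IC50 was fitted from triplicates.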

dengue virus type 2 [9] = assay: Inhibition of Dengue virus serotype-2 NS2B-NS3 protease at 0 to 48 uM incubated for 1 hr by tryptophan quenching assay
West Nile virus [10] = assay: Inhibition of West Nile virus NS2B-NS3 protease using 2-Abz-Gly-Leu-Lys-Arg-Gly-Gly-[…]-Tyr-NH2 as substrate at 50 uM preincubated with protein for 15 mins followed by substrate addition measured for 15 mins by FRET assay
How it was run: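 Linked WNV NS2B-NS3 protease (150 nM) was preincubated 15 min with inhibitor (50 μM final) in 50 mM Tris-HCl pH 9, 10% ethylene glycol, 0.0016% Brij 58. […] Percent inhibition was taken from the slope relative to the no-inhibitor control, in triplicate.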

[11] = Permeability of compound after 5 hrs by PAMPA; type: ADME; settings: read-out: permeability
How it was run: (§2)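 Precoated PAMPA plates were equilibrated 1 h at room temperature. Donor wells received 200 μM compound in PBS, in triplicate, and acceptor wells received PBS. After 5 h at room temperature, donor and acceptor concentrations were quantified by RP-HPLC UV at 254 nm against six-point calibration curves (10–200 μM). Pe and mass retention were calculated by literature formulas.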

[12] = Permeability of compound assessed as compound mass retention after 5 hrs by PAMPA; type: ADME; how it was run: as §2
West Nile virus [13] = assay: Potency index, ratio of EC50 for relative to Bz-Lys-Arg-Phg-NH2 to EC50 for test compound for antiviral activity against West Nile virus infected in human HuH7 cells after 3 days by virus yield reduction assay; type: functional, Huh-7; how it was run: as §1
dengue virus type 2 [14] = assay: Antiviral activity against Dengue virus serotype-2 infected in African green monkey Vero cells after 7 days by virus yield reduction assay; type: functional, organism-based
dengue virus type 2 [15] = assay: Potency index, ratio of EC50 for relative to Bz-Lys-Arg-Phg-NH2 to EC50 for test compound for antiviral activity against Dengue virus serotype-2 infected in African green monkey Vero cells after 7 days by virus yield reduction assay; type: functional
How it was run: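 Huh-7 cells (10^4/well) in DMEM + 10% FBS, held overnight at 37 °C, then infected with DENV-2 (MOI 1) with nontoxic compound concentrations. Each concentration in triplicate, 48 h at 37 °C, then supernatants pooled. Titres by plaque assay on Vero E6 (10^-1 to 10^-6 dilutions, 1 h adsorption, 7 days, formaldehyde fix, crystal violet, plaque count). EC50 from nonlinear dose-response fit; reference inhibitor also assayed.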

West Nile virus [16] = assay: Inhibition of West Nile virus NS2B-NS3 protease at 0 to 48 uM incubated for 1 hr by tryptophan quenching assay
West Nile virus [17] = assay: Antiviral activity against West Nile virus infected in human HuH7 cells after 3 days by virus yield reduction assay; type: functional, organism-based; settings: Huh-7, 72 h
[18] = Half life in Sprague-Dawley rat liver microsomes incubated for 30 mins by UV-HPLC method; type: ADME
How it was run: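 Pooled male rat liver microsomes (0.2 mg/mL protein) with NADPH (10 mM) in DPBS were preincubated 15 min at 37 °C. Compound (100 μM) was added and incubated at 37 °C; aliquots were taken at 0, 2, 5, 10, 20 and 30 min. Samples were quenched with equal-volume acetonitrile, chilled and centrifuged, and parent remaining was quantified by RP-HPLC UV against reference peak areas. Testosterone served as positive control.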

COc1cccc(COc2ccc([C@@H](NC(=O)[C@H](CCCCN)NC(=O)[C@H](CCCNC(=N)N)NC(=O)c3ccc(-c4cccs4)s3)C(N)=O)cc2)c1
IC50 [1]: 0.557 µM
selectivity ratio [2]: > 25
Retention_time [3]: 3.28 min
CC50 at 48 h [4]: > 100 µM
selectivity ratio [5]: > 7
inhibition [6]: inactive
CC50 at 48 h [7]: > 100 µM
inhibition (Trypsin (Homo sapiens)): inactive
IC50 [8]: 0.176 µM
inhibition (dengue virus type 2 [9]): Active
inhibition (West Nile virus [10]): 100%
Papp at 5 h [11]: 0.65 ×10⁻⁶ cm/s
permeability [12]: 1.15%
Ratio EC50 (West Nile virus [13]): 7
EC50 (dengue virus type 2 [14]): 3.42 µM
Ratio EC50 (dengue virus type 2 [15]): 25
inhibition (West Nile virus [16]): Active
EC50 (West Nile virus [17]): 15.6 µM
half-life [18]: 2.92 h
